Reference: ChEMBL document CHEMBL1141217, “cycloSal-PMEA and cycloAmb-PMEA: potentially new phosphonate prodrugs based on the cycloSal-pronucleotide approach” (J Med Chem, 2005)
pEC50, pIC50: −log10 of the molar value. Active and inactive are the calls of the source. No cut-off for these calls is given here.

Key:
[1] = Chemical stability in phosphate buffer at pH 7.3; assay type: physicochemical; conditions: read-out: Stability (converted)
How it was run: (§1)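 Triesters hydrolysed at 37 °C in phosphate buffer pH 7.3 or citrate buffer pH 2.0, with AZT as internal standard; final 0.96 mM triester, 24.8 mM buffer. Aliquots quenched with glacial acetic acid and frozen, then analysed by reversed-phase HPLC with UV at 250 nm. t1/2 from rate constants of starting-triester peak decay; mean of duplicates.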

[2] = tested on: CCRF-CEM; assay: Cytotoxicity against CEM/O cells; assay type: functional; conditions: Homo sapiens
[3] = tested on: Human immunodeficiency virus 1; assay: Antiviral potency against HIV1 in CEM/O cells; assay type: functional, organism-based; conditions: Human immunodeficiency virus 1, CEM/O
How it was run: (§2)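 CEM cells at 4×10^5 cells/mL infected with HIV-1 or HIV-2 (ROD) at ~100 CCID50 per mL; virus stocks from infected MT-4 cell supernatants. Infected cells mixed with serial compound dilutions. After 4–5 days, giant cell formation scored microscopically; EC50 = concentration giving 50% protection.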

[4] = tested on: Human immunodeficiency virus 2; assay: Antiviral potency against HIV2 in CEM/O cells; assay type: functional, organism-based; conditions: Human immunodeficiency virus 2, CEM/O; how it was run: as §2
[5] = LogP using HPLC method; assay type: physicochemical
[6] = Chemical stability in citrate buffer at pH 2.0; assay type: physicochemical; how it was run: as §1
[7] = molecular target: Cholinesterase (Homo sapiens, UniProt P06276); assay: Inhibitory activity against human butyryl cholinesterase
Sequence of Cholinesterase (P06276 whole entry): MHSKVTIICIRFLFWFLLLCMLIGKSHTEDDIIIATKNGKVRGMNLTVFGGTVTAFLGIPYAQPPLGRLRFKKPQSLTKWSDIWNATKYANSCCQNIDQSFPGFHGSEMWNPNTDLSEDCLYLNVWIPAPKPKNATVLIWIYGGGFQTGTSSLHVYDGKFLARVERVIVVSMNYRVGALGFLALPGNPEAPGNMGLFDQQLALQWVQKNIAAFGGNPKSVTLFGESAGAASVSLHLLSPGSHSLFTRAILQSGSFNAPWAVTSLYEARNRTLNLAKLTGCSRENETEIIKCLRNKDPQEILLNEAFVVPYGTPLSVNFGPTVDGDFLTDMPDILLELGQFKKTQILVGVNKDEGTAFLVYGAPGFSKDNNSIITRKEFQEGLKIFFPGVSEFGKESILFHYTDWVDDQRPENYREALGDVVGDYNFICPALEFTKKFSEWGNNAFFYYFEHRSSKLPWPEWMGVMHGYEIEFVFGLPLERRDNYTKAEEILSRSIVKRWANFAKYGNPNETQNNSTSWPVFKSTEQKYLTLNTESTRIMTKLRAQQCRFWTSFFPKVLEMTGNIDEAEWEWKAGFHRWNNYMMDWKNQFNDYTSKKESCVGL

[8] = Inhibitory activity against human acetyl cholinesterase
[9] = Half life in CEM/O cells; assay type: ADME, cell-based; conditions: human, CEM/O cells (CCRF-CEM cell line)
How it was run: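 Triester (1.5 mM stock in DMSO) incubated with CEM cell extract plus MgCl2 (70 mM stock) for 8 h. Stopped with acidic methanol, 5 min at 0 °C, centrifuged and filtered; supernatant analysed by reversed-phase HPLC with UV at 250 nm.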

Structure (SMILES) | half-life [1] [h] | CC50 [2] [µM] | pEC50 [3] | pEC50 [4] | logP [5] | Stability [6] [h] | pIC50 [7] | Activity [8] | half-life [9] [h]
CC(C)(C)C(=O)OCOP(=O)(COCCn1cnc2c(N)ncnc21)OCOC(=O)C(C)(C)C [ADEFOVIR DIPIVOXIL] | 14.7 | 0.74 | 6.74 | 7.12 | – | – | – | – | –
Cc1cccc2c1NP(=O)(COCCn1cnc3c(N)ncnc31)OC2 (stereo unspecified) | 21.3 | > 250 | 4.54 | 4.25 | 0.45 | 29 | < 4.30 | inactive | –
Nc1ncnc2c1ncn2CCOCP1(=O)Nc2ccccc2CO1 (stereo unspecified) | 4 | 183 | 4.70 | 4.68 | 0.23 | 9.6 | < 4.30 | inactive | –
Nc1ncnc2c1ncn2CCOCP1(=O)Nc2cccc(F)c2CO1 (stereo unspecified) | 1.3 | 244 | 4.55 | 4.59 | 0.49 | – | < 4.30 | inactive | –
Nc1ncnc2c1ncn2CCOCP(=O)(O)O [ADEFOVIR] | – | 50 | 5.00 | 5.00 | – | – | – | – | –
CC(C)(C)c1cccc2c1OP(=O)(COCCn1cnc3c(N)ncnc31)OC2 (stereo unspecified) | 4.05 | 29 | 5.52 | 5.35 | 0.47 | 23.7 | < 4.30 | inactive | 3
CC(C)(C)c1cc2c(c(C(C)(C)C)c1)OP(=O)(COCCn1cnc3c(N)ncnc31)OC2 (stereo unspecified) | 3.05 | 17 | 5.26 | 5.28 | 1.72 | 9.6 | < 4.30 | inactive | 3
Cc1cccc2c1OP(=O)(COCCn1cnc3c(N)ncnc31)OC2 (stereo unspecified) | 0.56 | – | – | – | – | – | < 4.30 | inactive | 0.6
Nc1ncnc2c1ncn2CCOCP1(=O)OCc2ccccc2O1 (stereo unspecified) | 0.09 | – | – | – | – | – | < 4.30 | inactive | 0.1
